Results taken from ChEMBL document CHEMBL3526048, “In vitro metabolism of rivoglitazone, a novel peroxisome proliferator-activated receptor γ agonist, in rat, monkey, and human liver microsomes and freshly isolated hepatocytes” (Drug Metab Dispos, 2011).

Columns and labels:
Cytochrome P450 2C19 [1] = target: T1, Cytochrome P450 2C19 (Homo sapiens, UniProt P33261); experiment: (§1) Activity of human CYP2C19 expressed in microsomes isolated from baculovirus infected insect cell assessed as enzyme-mediated (2S,3S,4S,5R,6R)-6-((1-carboxy-2-(4-((6-methoxy-1-methyl-1H-benzo[d]imidazol-2-yl)methoxy)phenyl)ethylthio)carbonylamino)-3,4,5-trihydroxytetrahydro-2H-pyran-2-carboxylic acid formation at 20 uM after 2 hrs by radio-HPLC/LC-MS/MS analysis in presence of NADPH-generating system/SAM; format: ADME
[2] = Drug metabolism in rat hepatocytes assessed as formation of 2-mercapto-3-(4-((6-methoxy-1-methyl-1H-benzo[d]imidazol-2-yl)methoxy)phenyl)propanamide at 30 uM after 3 hrs by radio-HPLC/LC-MS/MS analysis in presence of NADPH-generating system and NADPH-generating system/SAM; format: ADME, cell-based, Hepatocyte
[3] = Drug metabolism in monkey hepatocytes assessed as formation of 5-hydroxy-5-(4-((6-methoxy-1-methyl-1H-benzo[d]imidazol-2-yl)methoxy)benzyl)thiazolidine-2,4-dione at 30 uM after 3 hrs by radio-HPLC/LC-MS/MS analysis in presence of NADPH-generating system and NADPH-generating system/SAM; settings: cynomolgus monkey
Cytochrome P450 2D6 [4] = target: T2, Cytochrome P450 2D6 (Homo sapiens, UniProt P10635); experiment: Activity of human CYP2D6 expressed in microsomes isolated from baculovirus infected insect cell assessed as enzyme-mediated 2-amino-3-((1-carboxy-2-(4-((6-methoxy-1-methyl-1H-benzo[d]imidazol-2-yl)methoxy)phenyl)ethyl)disulfanyl)propanoic acid formation at 20 uM after 2 hrs by radio-HPLC/LC-MS/MS analysis; format: ADME
Method in brief: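 Baculovirus-insect-cell microsomes expressing the human CYP (1 mg/ml protein) were incubated with [14C]rivoglitazone (20 μM) in 50 mM potassium phosphate (pH 7.4) or 100 mM Tris-HCl (pH 7.5) with an NADPH-generating system (2 mM NADP+, 20 mM glucose 6-phosphate, 2 units/ml G6PDH, 10 mM MgCl2) for 2 h at 37°C. Insect-cell control supersomes served as the control. Reactions were stopped with acetonitrile, and the concentrated supernatants were analysed by radio-HPLC, LC-MS and LC-MS/MS.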

Cytochrome P450 2C8 = target: T3, Cytochrome P450 2C8 (Homo sapiens, UniProt P10632); experiment: Activity of human CYP2C8 expressed in microsomes isolated from baculovirus infected insect cell assessed as enzyme-mediated 2-mercapto-3-(4-((6-methoxy-1-methyl-1H-benzo[d]imidazol-2-yl)methoxy)phenyl)propanoic acid formation at 20 uM after 2 hrs by radio-HPLC/LC-MS/MS analysis in presence of NADPH-generating system; format: ADME
T3 sequence (P10632 whole entry): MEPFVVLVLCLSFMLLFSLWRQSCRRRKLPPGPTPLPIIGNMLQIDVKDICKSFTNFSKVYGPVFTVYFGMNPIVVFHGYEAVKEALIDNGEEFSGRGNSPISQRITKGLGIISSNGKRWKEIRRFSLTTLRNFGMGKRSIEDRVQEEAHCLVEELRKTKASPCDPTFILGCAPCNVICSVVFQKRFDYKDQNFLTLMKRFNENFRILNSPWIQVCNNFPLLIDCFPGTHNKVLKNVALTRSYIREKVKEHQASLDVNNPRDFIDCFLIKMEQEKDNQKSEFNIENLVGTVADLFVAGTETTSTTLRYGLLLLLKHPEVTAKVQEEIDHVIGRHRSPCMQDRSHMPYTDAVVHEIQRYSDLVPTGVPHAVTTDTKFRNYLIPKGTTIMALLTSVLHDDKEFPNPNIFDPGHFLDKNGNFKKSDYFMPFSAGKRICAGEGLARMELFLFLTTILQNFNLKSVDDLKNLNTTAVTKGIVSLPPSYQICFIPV
Method in brief: (§2)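 Baculovirus/insect-cell microsomes expressing single human CYPs, 1 mg/ml protein, with 50 mM potassium phosphate (pH 7.4) or 100 mM Tris-HCl (pH 7.5). NADPH-generating system: 2 mM NADP⁺, 20 mM glucose 6-phosphate, 2 units/ml G6PDH, 10 mM MgCl₂. [¹⁴C]rivoglitazone at 20 μM, 2 h at 37°C with shaking. Control used insect-cell control supersomes. Stopped with acetonitrile; supernatant concentrated under nitrogen; metabolites analysed by radio-HPLC, LC-MS and LC-MS/MS.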

Cytochrome P450 1A2 = target: T4, Cytochrome P450 1A2 (Homo sapiens, UniProt P05177); experiment: (§3) Activity of human CYP1A2 expressed in microsomes isolated from baculovirus infected insect cell assessed as enzyme-mediated 5-(4-((6-methoxy-1H-benzo[d]imidazol-2-yl)methoxy)benzyl)thiazolidine-2,4-dione formation at 20 uM after 2 hrs by radio-HPLC/LC-MS/MS analysis in presence of NADPH-generating system and NADPH-generating system/SAM; format: ADME; method in brief: as §2
T4 sequence (P05177 whole entry): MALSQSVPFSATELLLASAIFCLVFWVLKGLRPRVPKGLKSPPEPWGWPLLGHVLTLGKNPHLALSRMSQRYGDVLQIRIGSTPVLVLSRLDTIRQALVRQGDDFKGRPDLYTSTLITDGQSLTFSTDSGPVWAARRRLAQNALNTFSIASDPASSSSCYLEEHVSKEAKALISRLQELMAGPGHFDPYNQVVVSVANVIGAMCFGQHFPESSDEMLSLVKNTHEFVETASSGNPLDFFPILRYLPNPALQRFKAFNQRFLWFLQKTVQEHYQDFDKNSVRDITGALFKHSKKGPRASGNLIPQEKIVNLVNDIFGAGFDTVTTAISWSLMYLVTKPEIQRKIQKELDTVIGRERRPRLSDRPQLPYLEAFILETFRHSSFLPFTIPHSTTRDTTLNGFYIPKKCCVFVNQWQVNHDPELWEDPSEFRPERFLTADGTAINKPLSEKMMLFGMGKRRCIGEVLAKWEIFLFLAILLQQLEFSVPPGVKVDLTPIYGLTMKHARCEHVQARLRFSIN

Cytochrome P450 2C19 [5] = target: T1, Cytochrome P450 2C19; experiment: as §3, with “CYP2C19” for “CYP1A2”; format: ADME; method in brief: as §2
Liver microsome [6] = experiment: Drug metabolism in human liver microsomes assessed as formation of 3-(4-((6-methoxy-1-methyl-1H-benzo[d]imidazol-2-yl)methoxy)phenyl)-2-(methylsulfonyl)propanamide at 20 uM after 2 hrs by radio-HPLC/LC-MS/MS analysis in presence of NADPH-generating system/SAM; format: ADME
Cytochrome P450 2D6 [7] = target: T2, Cytochrome P450 2D6; experiment: as §1, with “CYP2D6” for “CYP2C19”; format: ADME
Liver microsome [8] = experiment: Drug metabolism in human liver microsomes assessed as formation of 2-mercapto-3-(4-((6-methoxy-1-methyl-1H-benzo[d]imidazol-2-yl)methoxy)phenyl)propanoic acid at 20 uM after 2 to 4 hrs by radio-HPLC/LC-MS/MS analysis in presence of UDPGA, UDPGA/SAM and NADPH-generating system; format: ADME
Cytochrome P450 3A5 = Cytochrome P450 3A5 (Homo sapiens, UniProt P20815); experiment: Activity of human CYP3A5 expressed in microsomes isolated from baculovirus infected insect cell assessed as enzyme-mediated 3-(4-((6-methoxy-1-methyl-1H-benzo[d]imidazol-2-yl)methoxy)phenyl)-2-(methylsulfinyl)propanamide formation at 20 uM after 2 hrs by radio-HPLC/LC-MS/MS analysis in presence of NADPH-generating system/SAM; format: ADME
Method in brief: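 cDNA-expressed human CYP3A5 in baculovirus-insect-cell microsomes (1 mg/ml protein) was incubated with [¹⁴C]rivoglitazone (20 μM) in 50 mM potassium phosphate (pH 7.4) or 100 mM Tris-HCl (pH 7.5). NADPH-generating system: 2 mM NADP⁺, 20 mM glucose 6-phosphate, 2 units/ml G6PDH, 10 mM MgCl₂. Incubation ran 2 h at 37°C with shaking; insect-cell control supersomes served as control. Acetonitrile stop, supernatant concentrated, then radio-HPLC, LC-MS and LC-MS/MS.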

T2 sequence (P10635 whole entry): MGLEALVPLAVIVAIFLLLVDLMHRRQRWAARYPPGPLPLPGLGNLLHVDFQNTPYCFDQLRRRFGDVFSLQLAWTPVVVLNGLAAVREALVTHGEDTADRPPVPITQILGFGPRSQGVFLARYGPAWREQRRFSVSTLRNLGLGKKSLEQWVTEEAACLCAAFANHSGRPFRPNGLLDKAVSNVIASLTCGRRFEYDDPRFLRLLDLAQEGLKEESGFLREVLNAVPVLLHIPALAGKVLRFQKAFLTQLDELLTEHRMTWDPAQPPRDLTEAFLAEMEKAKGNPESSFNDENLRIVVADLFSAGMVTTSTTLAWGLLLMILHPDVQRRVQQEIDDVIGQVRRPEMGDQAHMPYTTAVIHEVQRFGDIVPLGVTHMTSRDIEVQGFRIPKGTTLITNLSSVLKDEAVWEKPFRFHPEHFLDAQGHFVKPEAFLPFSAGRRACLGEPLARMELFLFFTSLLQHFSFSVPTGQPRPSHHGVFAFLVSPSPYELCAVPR
T1 sequence (P33261 whole entry): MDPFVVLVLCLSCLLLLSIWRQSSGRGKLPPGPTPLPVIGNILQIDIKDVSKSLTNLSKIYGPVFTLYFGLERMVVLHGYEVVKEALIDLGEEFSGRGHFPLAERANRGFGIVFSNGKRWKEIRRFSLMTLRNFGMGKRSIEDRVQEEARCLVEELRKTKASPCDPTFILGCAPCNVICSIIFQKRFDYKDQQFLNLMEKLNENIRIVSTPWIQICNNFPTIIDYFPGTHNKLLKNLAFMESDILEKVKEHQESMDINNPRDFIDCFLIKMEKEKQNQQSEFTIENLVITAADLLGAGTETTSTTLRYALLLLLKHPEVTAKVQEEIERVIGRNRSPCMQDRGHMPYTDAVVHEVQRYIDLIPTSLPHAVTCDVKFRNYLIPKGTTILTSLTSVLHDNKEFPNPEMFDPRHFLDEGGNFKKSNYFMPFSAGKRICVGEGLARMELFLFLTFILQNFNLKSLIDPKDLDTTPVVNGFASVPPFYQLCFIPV
Chain of Cytochrome P450 3A5 (P20815 whole entry): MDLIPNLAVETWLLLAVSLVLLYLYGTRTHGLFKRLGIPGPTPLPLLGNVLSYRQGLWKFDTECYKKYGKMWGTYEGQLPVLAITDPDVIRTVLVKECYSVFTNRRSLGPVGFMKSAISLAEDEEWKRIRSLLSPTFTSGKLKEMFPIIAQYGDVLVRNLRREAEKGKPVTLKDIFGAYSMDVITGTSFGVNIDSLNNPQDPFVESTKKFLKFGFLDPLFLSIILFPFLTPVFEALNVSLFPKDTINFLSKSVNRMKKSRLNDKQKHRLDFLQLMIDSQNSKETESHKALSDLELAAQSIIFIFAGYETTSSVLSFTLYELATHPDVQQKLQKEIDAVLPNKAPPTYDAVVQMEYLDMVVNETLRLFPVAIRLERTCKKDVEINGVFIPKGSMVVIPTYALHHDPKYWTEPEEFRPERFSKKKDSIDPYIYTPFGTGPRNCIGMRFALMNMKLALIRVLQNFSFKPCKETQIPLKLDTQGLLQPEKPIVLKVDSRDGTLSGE

- Drug metabolism (Cytochrome P450 2C19 [1]): metabolite_not_detected
- Drug metabolism [2]: metabolite_not_detected
- Drug metabolism [3]: metabolite_detected
- Drug metabolism (Cytochrome P450 2D6 [4]): metabolite_not_detected
- Drug metabolism (Cytochrome P450 2C8): metabolite_detected
- Drug metabolism (Cytochrome P450 1A2): metabolite_detected
- Drug metabolism (Cytochrome P450 2C19 [5]): metabolite_detected
- Drug metabolism (Liver microsome [6]): metabolite_detected
- Drug metabolism (Cytochrome P450 2D6 [7]): metabolite_not_detected
- Drug metabolism (Liver microsome [8]): metabolite_detected
- Drug metabolism (Cytochrome P450 3A5): metabolite_not_detected
SMILES: COc1ccc2nc(COc3ccc(C[14CH]4SC(=O)NC4=O)cc3)n(C)c2c1.Cl (racemic)
